PglD inh: inhibitors of Campylobacter jejuni PglD acetyltransferase; inhibition, % at 12.5 µM; 0.098% of 360,000 active; AID 602405; purified PglD enzyme, DTNB colorimetric CoA detection; in the data active = inhibition above about 16%, passing the limit was not always enough
PfHsp90 set2: reduces growth (ATP signal) of yeast expressing P. falciparum Hsp90; inhibition, % at 9.4 µM; S. cerevisiae expressing PfHsp90, BacTiter-Glo ATP, 48 h; yeast lacking PDR1 and PDR3 efflux regulators; 0.32% of 310,000 active;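 active = every replicate shows inhibition above about 80%, whatever the replicate mean, limit read from the data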;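 note: 0% = DMSO neutral controls and 100% = 20 µM radicicol positive controls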
CSC inhib: blocks cancer stem cells | inhibition, % at 7.5 µM | 1.1% of 300,000 active | cancer stem cell-like cells viability, luminescence; in the data active = inhibition above about 75%; tested in HMLE shEcad cells
SKKanGAS inh: blocks kanamycin growth of S. pyogenes SKKanGAS strain; BacTiter-Glo, 6 h; inhibition, % at 7.5 µM; 1.3% of 300,000 active;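 active = mean replicate score, as percent of positive control median, at least 50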;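 note: strain carries kanamycin resistance gene driven by streptokinase promoter and grows in 40 µg/ml kanamycin; loss of luminescence reflects streptokinase promoter inhibition or plain growth inhibition; 0% = median of DMSO wells and 100% = positive control at its reference dose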
Rtt109 HAT inh: inhibitors of Candida albicans Rtt109/Vps75 histone acetyltransferase; purified Rtt109/Vps75, ThioGlo CoA-SH fluorescence, 4 h; inhibition, % at 34.9 µM; 0.16% of 330,000 active; AID 540336;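 active = inhibition of at least 50% in every replicate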
Target sequence (Q5AAJ8 whole entry, looked up): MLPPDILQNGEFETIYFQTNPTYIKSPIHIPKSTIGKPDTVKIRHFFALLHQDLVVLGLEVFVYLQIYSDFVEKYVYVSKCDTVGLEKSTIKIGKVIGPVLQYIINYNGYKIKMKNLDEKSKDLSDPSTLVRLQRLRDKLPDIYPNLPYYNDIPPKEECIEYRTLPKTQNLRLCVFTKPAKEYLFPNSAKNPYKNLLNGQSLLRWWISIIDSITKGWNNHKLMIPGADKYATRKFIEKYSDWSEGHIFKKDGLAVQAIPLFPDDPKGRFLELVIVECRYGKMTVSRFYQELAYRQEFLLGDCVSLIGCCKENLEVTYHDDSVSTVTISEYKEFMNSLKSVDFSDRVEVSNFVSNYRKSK
FN deposition inh: fibronectin deposition inhibition; inhibition, % at 12.6 µM; AID 743247; 0.086% of 350,000 active; AH1F fibroblasts, Alexa488-fibronectin deposition fluorescence, overnight;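 active = mean inhibition across replicates of 30% or more, regardless of how many single replicates reach that level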;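 note: positive control wells lacked labelled fibronectin entirely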
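Measured by – fluorescence 485/525 nm · System – AH1F fibroblast monolayer, labelled fibronectin deposition · Amount – 10000 cells per well · Buffer or medium – serum-reduced DMEM (2% serum) · Doses – single dose, pinned · Also added – fluorescent fibronectin at 24 nM final · Schedule – 1 h cell attachment, overnight exposure to compound and label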
* marks the source's active call; other numbers are inactive results; ? = inconclusive; nt = no result shown. Shown are actives, neighbours in structure and some others; about 1.7% of the full set was active somewhere.

SMILES	PglD inh	PfHsp90 set2	CSC inhib	SKKanGAS inh	Rtt109 HAT inh	FN deposition inh
O=C(c1cccs1)N1N=C(c2ccc(O)cc2)CC1c1ccccc1 (centres undefined)	nt	22.7	1.4	11.0	0.0	10.0
CC1CC(C)CN(S(=O)(=O)c2ccc(C(=O)Nc3nnc(C4CC4)o3)cc2)C1 (centres undefined)	-7.0	0.5	63.4	67.8*	-3.2	3.3
O=C(Nc1ccc(F)cc1)N[C@@H]1C=C[C@@H](CC(=O)N2CCOCC2)O[C@H]1CO	0.2	nt	nt	nt	nt	-2.0
C[C@H](CO)N1C[C@H](C)[C@H](CN(C)Cc2ccc(-c3ccccc3)cc2)Oc2ccc(NC(=O)CCCN(C)C)cc2C1=O	-2.8	nt	nt	nt	nt	53.1*
CN(C)C(=O)c1cccc(-c2ccc(C3[C@@H]4CN(C(=O)c5ccccn5)C[C@H]3N4)cc2)c1 (some centres undefined)	nt	nt	nt	nt	nt	-7.1
Nc1c(S(=O)(=O)c2cccs2)c2nc3ccccc3nc2n1/N=C/c1cccc(O)c1	4.6	-13.3	97.0*	72.3*	-5.9	nt
CCCNC(=O)N1CC2(CN(C(=O)c3cnccn3)C2)c2c([nH]c3cc(OC)ccc23)[C@H]1CO	nt	nt	nt	nt	nt	3.3
CC(=O)N(C)C[C@H]1Oc2ccc(N)cc2C(=O)N(C)C[C@H]1C	nt	nt	nt	nt	nt	3.8
CCCc1nc(SCc2ccccn2)c2c(=O)n(C)c(=O)n(C)c2n1	-5.6	-1.4	106.7*	-9.6	-5.5	-0.7
O=C(N/N=C/c1ccccc1)c1ccc(NC(=O)c2ccc(F)cc2)cc1	1.5	-0.9	3.3	-2.4	-5.5	2.8
COc1ccccc1C(=O)NNC(=S)NC(=O)c1cccs1	4.3	91.7*	3.1	103.6*	23.8	nt
CC1(C)CC[C@]2(CO)[C@@H](O)C[C@]3(C)C(=CCC4[C@@]5(C)CC[C@H](O)C(C)(C)C5CC[C@]43C)[C@@H]2C1 (some centres undefined)	nt	nt	101.7*	22.9	nt	nt
Oc1c(N=NC(=S)Nc2ccccc2F)c2ccccc2n1Cc1ccc(Cl)cc1	nt	-25.2	27.2	57.7*	-2.9	-19.5
CC(C)(C)OC(=O)N1CCC(NC(=O)c2[nH]cnc2C(=O)Nc2ccc(Cl)cc2)CC1	-5.5	8.4	89.4*	nt	4.0	-10.6
CC1CCCC(NS(=O)(=O)c2cccc3nsnc23)C1C (centres undefined)	-2.3	8.2	-2.8	-1.5	55.3*	-9.4
COc1coc(C(O)CN)cc1=O (centres undefined)	nt	-4.2	-7.4	0.0	nt	nt
CCOC(=O)c1c(NC(=O)CN2CCN(C)CC2)sc(C(=O)Nc2ccccc2)c1C	nt	7.6	79.2*	-1.1	19.5	5.8
CN(C)C(=O)C[C@@H]1CC[C@@H]2[C@H](COc3ccc(NC(=O)c4ccc(F)c(F)c4)cc3C(=O)N2C)O1	3.5	nt	nt	nt	nt	2.8
CCCCCc1cc(=O)oc2c(C(CCN3CCCCC3)c3ccc4c(c3)OCO4)c(OC)cc(OC)c12 (centres undefined)	2.8	-1.2	?	21.1	23.5	-4.2
O=C(C[C@@H]1CC[C@H]2[C@@H](COC[C@@H](O)CN2C(=O)C2CC2)O1)NCc1ccncc1	0.4	nt	nt	nt	nt	-12.8
COCC(=O)Nc1ccc2c(c1)OC[C@H](C)N(Cc1cc(F)ccc1F)C[C@@H](C)[C@@H](OC)CN(C)C2=O	1.8	nt	nt	nt	nt	-4.7
CC(C)NC(=O)Nc1ccc2c(c1)C(=O)N(C)C[C@H](C)[C@@H](CN(C)C(=O)OC(C)(C)C)O2	nt	nt	nt	nt	nt	-7.0
CC(C)N1CCN(Cc2ccc(-c3ccccc3)cc2)CC1CCO (centres undefined)	-0.6	-13.8	54.0	6.6	-6.5	-5.0
O=S(=O)(NN1CCOCC1)c1ccc(Br)s1	15.3	17.4	-4.8	-1.4	-10.3	nt
Cc1cc(C)cc(N=Cc2ccc([N+](=O)[O-])s2)c1	nt	106.0*	5.3	5.6	5.9	-6.1
SMILES	PglD inh	PfHsp90 set2	CSC inhib	SKKanGAS inh	Rtt109 HAT inh	FN deposition inh
CN1CCN(C(=O)C[C@@H]2CC[C@@H]3[C@H](COC[C@H](O)CN3C(=O)C3CCCC3)O2)CC1	-1.6	nt	nt	nt	nt	-2.3
COc1ccc(C)cc1NS(=O)(=O)c1ccc(NC(=O)CN(c2cc([N+](=O)[O-])ccc2C)S(C)(=O)=O)cc1	4.9	-41.6	92.7*	20.3	46.2	4.1
CCN1CCN(Cc2ccc(NC(=O)c3ccc(C)c(/C=C/c4cnc(Nc5cc(N6CCNCC6)nc(C)n5)cn4)c3)cc2C(F)(F)F)CC1	1.1	25.9	27.9	60.8*	25.0	nt
Cc1ccc(S(=O)(=O)N(C)C[C@@H]2Oc3ccc(NC(=O)Nc4ccc(C(F)(F)F)cc4)cc3C(=O)N([C@H](C)CO)C[C@@H]2C)cc1	-5.0	nt	nt	nt	nt	nt
COCC(=O)Nc1ccc2c(c1)OC[C@@H](C)N(Cc1cccnc1)C[C@H](C)[C@@H](OC)CN(C)C2=O	1.3	nt	nt	nt	nt	-16.6
CCCCNc1c(-c2ccc(OC)c(SC3CCCCC3)c2)nc2cc(C)ccn12	-1.7	25.2	92.4*	72.0*	-8.7	-4.5
S=c1[nH]c(-c2ccccc2)cn1/N=C/c1cccc2ccccc12	nt	-43.5	58.8	57.4*	1.2	-8.6

Source: PubChem
